Among the data in ChEMBL document CHEMBL3120131, “Lipoxygenase inhibitors derived from marine macroalgae” (Bioorg Med Chem Lett, 2014) are inhibition and IC50 values, retold here.

The target in test [1] is T1, Seed linoleate 9S-lipoxygenase (Glycine max) (UniProt P24095).
T1 sequence (whole entry): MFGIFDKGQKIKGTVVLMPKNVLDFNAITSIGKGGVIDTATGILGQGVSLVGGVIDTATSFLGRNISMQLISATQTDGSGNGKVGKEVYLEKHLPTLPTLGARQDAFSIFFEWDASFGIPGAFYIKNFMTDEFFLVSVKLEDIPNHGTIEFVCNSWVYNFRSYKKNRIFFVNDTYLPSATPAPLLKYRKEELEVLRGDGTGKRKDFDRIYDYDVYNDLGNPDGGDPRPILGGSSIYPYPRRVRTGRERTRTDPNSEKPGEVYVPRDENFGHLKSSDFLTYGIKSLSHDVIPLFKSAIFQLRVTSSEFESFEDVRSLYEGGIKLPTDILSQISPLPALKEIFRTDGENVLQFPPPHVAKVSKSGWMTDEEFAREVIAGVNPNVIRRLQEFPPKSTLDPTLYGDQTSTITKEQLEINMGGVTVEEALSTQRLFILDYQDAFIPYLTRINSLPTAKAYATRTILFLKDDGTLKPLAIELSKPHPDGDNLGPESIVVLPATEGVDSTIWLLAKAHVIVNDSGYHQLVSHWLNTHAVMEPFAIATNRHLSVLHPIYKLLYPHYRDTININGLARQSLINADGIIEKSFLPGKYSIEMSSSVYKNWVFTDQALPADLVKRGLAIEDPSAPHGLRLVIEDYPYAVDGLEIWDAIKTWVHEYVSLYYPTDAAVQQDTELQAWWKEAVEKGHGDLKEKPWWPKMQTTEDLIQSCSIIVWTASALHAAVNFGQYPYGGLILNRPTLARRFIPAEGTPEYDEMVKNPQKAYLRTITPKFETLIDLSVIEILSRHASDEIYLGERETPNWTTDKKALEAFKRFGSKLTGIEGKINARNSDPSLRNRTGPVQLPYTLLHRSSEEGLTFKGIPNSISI
In words: Inhibition of soybean lipoxygenase at 100 uM. Put shortly:
(§1)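 Soybean LOX (0.4 mg/mL stock in 100 mM borate, pH 9.0) and methanol-dissolved sample were pre-incubated 5 min at 27.5°C in 20 mM 3-dimethylaminobenzoic acid/borate pH 9.0. Argon-flushed substrate was added and the mixture held 5 min at 27.5°C. Stopped with MBTH–hemoglobin in phosphate pH 5.0; after 5 min, 1% SDS was added and A598 compared against control.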

The target in test [2] is T2, Seed linoleate 9S-lipoxygenase (Glycine max, UniProt P24095).
T2 sequence (P24095 whole entry): T1 sequence (whole entry)
Briefly: (§2) Inhibition of soybean lipoxygenase. The method in brief:
as §1

Test [3] has as its target T1, Seed linoleate 9S-lipoxygenase (Glycine max). Described as §2. Put shortly: as §1

Structures are written as SMILES.

The inhibition is how much of the control response was suppressed. The IC50 is the concentration at which inhibition is half-maximal. The low end stands for inhibition by little substance, the high end for a need for much substance. Turning to `CC(Cc1ccc(O)c(O)c1)C(C)Cc1ccc(O)c(O)c1` (stereo not given) [NORDIHYDROGUAIARETIC ACID], in test [1], the inhibition was 12.7%. In test [2], this compound came in with an IC50 of 400 µM.

For `C=Cc1c(C)c2cc3nc(c4c5[nH]c(cc6nc(cc1[nH]2)C(C)=C6CC)c(C)c5C(=O)[C@@H]4C(=O)OC)[C@@H](CCC(=O)O)[C@@H]3C`, in test [1], the inhibition turned out to be 6.5%.

In test [1], `C=Cc1c(C)c2cc3nc(c4c5[nH]c(cc6nc(cc1[nH]2)C(C)=C6CC)c(C)c5C(=O)[C@@H]4C(=O)OC)[C@@H](CCC(=O)OC/C=C(\C)CCC[C@H](C)CCC[C@H](C)CCCC(C)C)[C@@H]3C` returned an inhibition of 37.6%.

As for `C=CCCC/C=C\C/C=C\C/C=C\C/C=C\CCCCC`, the inhibition result in test [3] was “Dose-dependent effect”. This compound showed an IC50 in test [2] of 40 µM.

Turning to `C=Cc1c(C)c2cc3nc(c4c5[nH]c(cc6nc(cc1[nH]2)C(C)=C6CC)c(C)c5C(=O)C4)[C@@H](CCC(=O)O)[C@@H]3C`, the inhibition in test [1] turned out to be 15%.

In turn, `C=Cc1c(C)c2cc3nc(c4c5[nH]c(cc6nc(cc1[nH]2)C(C)=C6CC)c(C)c5C(=O)C4)[C@@H](CCC(=O)OC/C=C(\C)CCC[C@H](C)CCC[C@H](C)CCCC(C)C)[C@@H]3C` showed an inhibition in test [1] of 29.4%.

`C=CCCC/C=C\C/C=C\C/C=C\C/C=C\C/C=C\CC`: the inhibition entry in test [3] is “Dose-dependent effect”. 5 µM corresponded to half-maximal inhibition in test [2] (IC50).
